# CDK5 p35 inh: CDK5/p35 (human) kinase inhibition | Recombinant CDK5/p35, ADP-Glo luminescence, 60 min | AID 488839 | 0.01% of 330,000 active | Q00535+Q15078 | inhibition, % at 10 µM;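 active = highest replicate inhibition of at least 50% and at least 75% of replicates reaching 50%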;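 also: plate controls were DMSO neutral control for no effect and GW8510 at 10 µM for full effect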
# Target sequence (Q00535 whole entry, looked up): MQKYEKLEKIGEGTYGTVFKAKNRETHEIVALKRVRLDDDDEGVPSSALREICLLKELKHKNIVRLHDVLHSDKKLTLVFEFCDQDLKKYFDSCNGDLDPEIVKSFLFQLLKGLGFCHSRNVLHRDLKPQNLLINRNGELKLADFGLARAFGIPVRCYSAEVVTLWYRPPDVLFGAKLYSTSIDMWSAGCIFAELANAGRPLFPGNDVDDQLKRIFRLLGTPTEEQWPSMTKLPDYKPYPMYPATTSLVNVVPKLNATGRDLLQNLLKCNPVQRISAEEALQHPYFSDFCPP
# Target sequence (Q15078 whole entry, looked up): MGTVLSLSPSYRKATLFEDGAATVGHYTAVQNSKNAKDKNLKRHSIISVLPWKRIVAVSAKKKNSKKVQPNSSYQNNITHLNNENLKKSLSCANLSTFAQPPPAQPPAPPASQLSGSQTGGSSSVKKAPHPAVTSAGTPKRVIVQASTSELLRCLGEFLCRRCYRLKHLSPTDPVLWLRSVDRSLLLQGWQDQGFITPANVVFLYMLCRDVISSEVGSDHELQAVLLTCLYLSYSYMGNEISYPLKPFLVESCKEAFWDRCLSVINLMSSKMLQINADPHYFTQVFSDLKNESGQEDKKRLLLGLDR
# Cneo AK release: Cryptococcus neoformans lysis via adenylate kinase release; C. neoformans lysis, adenylate kinase release luminescence, 4 h; normalised: neutral wells 0, clomiphene wells 100; lysis activity, % at 15 µM; 0.2% of 360,000 active; AID 651654;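 active = mean lysis activity across replicates of at least 80%, whatever share of replicates individually reach that level; inactive = mean lysis activity below 80%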
#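 Schedule: static 4 h at 37 °C with compound, 1 h detection; system: C. neoformans cells; benchmarks: Clomiphene as positive control; buffer or medium: fresh YPD medium; measure: luminescence rise reflecting yeast cell lysis; measured by: luminescent adenylate kinase detection reagent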
# Env fusion inh: HIV envelope-mediated fusion inhibition | inhibition, % at 12.3 µM | HeLa-JRFL Env/CEM21 cell fusion, luciferase | 1.1% of 360,000 active | AID 651610;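 active = mean replicate inhibition score of at least 50 and every replicate individually at or above 50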;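 also: 0% = plate neutral controls and 100% = maraviroc near 300 nM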
# dFosB activator: activators of mouse delta FosB homodimer; P13346; purified delta FosB, TAMRA-CDK5 oligo fluorescence polarization; percent of positive-control signal above neutral wells; activation, % at 25 µM; 0.99% of 340,000 active; AID 493131;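 active = mean activation above about 17%, with every replicate also reaching it, limit read from the data, passing the limit was not always enough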
# PAX8 reporter: lowers PAX8-driven luciferase in RMG-I cells; RMG-I TPO-luciferase reporter, SteadyGlo, 24 h; inhibition, % at 12.6 µM; 1.2% of 360,000 active; AID 652154;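 active = mean replicate inhibition at least 60% with every replicate also reaching 60%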;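 also: luciferase light reporting Pax8 driven TPO promoter activity; plate controls were median of neutral control wells for no effect and mitoxantrone controls for full effect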
# GSIS activator: GLuc luminescence reporter in INS-1E cells, primary screen for activators of glucose-dependent secretion of insulin; 0.61% of 370,000 active; activation, % at 16.6 µM; AID 743287; INS-1E GLuc reporter insulin secretion, 2-3 h;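 active = lowest replicate activation of at least 40%, so every replicate reaches that level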;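 also: 0% = median of neutral control wells and 100% = median of IBMX positive control wells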
# Active calls of the source: *; ? = inconclusive; . = not tested or not shown; [ ] = dose if it differs, or a comment. Compounds with a hit are over-represented: about 2.9% of the library has one in this group of screens.
SMILES,CDK5 p35 inh,Cneo AK release,Env fusion inh,dFosB activator,PAX8 reporter,GSIS activator
CC1=Nc2cccc3cccc(c23)N1,-3,-1,-68,8,15,.
C[C@@H]1CN([C@H](C)CO)C(=O)c2cccc(NS(=O)(=O)c3cccs3)c2O[C@H]1CN(C)S(=O)(=O)c1cn(C)cn1,.,1,.,.,.,7
CC(C)(C)[S@](=O)N1Cc2cc(C(=O)N3CCc4ccccc4C3)nc(-c3cccc(-c4cncnc4)c3)c2[C@@H]1CCO,.,25,4[16.7 µM],.,-2,-14
COc1ccc2c(c1)CCc1cc(C(=O)O)sc1-2,-3,5,0,-4,2,65*
CN1c2ccc(-c3cccc(C#N)c3)cc2[C@@H]2[C@@H](CCN2C(=O)Cc2ccccn2)[C@H]1CO,.,-4,.,.,-33,12
COc1cccc(-c2cnc3c(c2)C(=O)N([C@@H](C)CO)C[C@H](C)[C@@H](CN(C)Cc2cccnc2)O3)c1,.,0,5[16.7 µM],.,.,15
CC(C)(C)n1nnnc1C(c1ccccn1)N(Cc1ccccc1)Cc1ccc(Cl)cc1 (stereo not given),-1,-1,127*,-15,20,.
CC(Nc1nc(-c2ccc(F)cc2)cs1)c1nc2cc(C(F)(F)F)ccc2n1CCCO (stereo not given),2,1,75*,-7,13,.
Cc1ccc(NS(=O)(=O)c2cccc(C(=O)NC3CCN(Cc4ccccc4)CC3)c2)cc1,-1,0,10,-3,23,-21
COc1ccc(/C=C/C(=O)Oc2ccc(/C=N/NC(=O)c3ccccc3)cc2)cc1OC,-1,8,.,4,.,129*
CC(C)CC#Cc1ccc2c(c1)O[C@@H](CN(C)Cc1ccc(F)cc1)[C@H](C)CN([C@H](C)CO)S2(=O)=O,.,13,25[16.7 µM],.,34,46*
C[C@H](CO)N1C[C@H](C)[C@@H](CN(C)S(=O)(=O)c2ccc(F)cc2)OCCCC[C@H](C)Oc2ccc(NC(=O)NC3CCCCC3)cc2C1=O,.,-2,-10[16.7 µM],.,11,-30
COc1cc(/C=C/C(=O)OCC(=O)NCCc2ccc(F)cc2)ccc1OC(F)F,-4,-1,-17,7,-10,.
Cc1c(NC(=O)c2ccc(S(=O)(=O)N(C)c3ccccc3)cc2)c(=O)n(-c2ccccc2)n1C,0,-2,17,-6,-10,-6
CCOc1cc(/C=C2/NC(=O)N(CC(=O)Nc3cccc(C)c3)C2=O)ccc1OC,-1,2,.,-6,.,-1
CC1(Cc2c(Cl)cccc2Cl)C(=O)Nc2cc(-c3ccccc3Cl)ccc21 (stereo not given),.,4,5,.,-5,-8
CC(C)(C)c1ccc(-n2nc(C#N)c(Cl)cc2=O)cc1,1,.,-25,-4,112*,-3
CCN(C[C@H]1N[C@@](CC)(C(=O)OC)[C@H]2C(=O)N(Cc3ccccc3)C(=O)[C@@H]12)C(=O)Nc1ccc(C)cc1,0,3,56*,3,-104,.
O=C(Cc1ccncc1)NCC[C@H]1CC[C@@H](NC(=O)C2CCOCC2)[C@@H](CO)O1,.,-4,7[16.7 µM],.,-14,3
O=C(Nc1ccccc1F)N[C@@H]1CC[C@@H](CCNS(=O)(=O)c2ccccc2)O[C@@H]1CO,.,0,-13[16.7 µM],.,7,-1
CCN(C[C@H]1N[C@@](CC)(C(=O)OC)[C@H]2C(=O)N(Cc3ccccc3)C(=O)[C@@H]12)S(=O)(=O)c1ccc(C)cc1,1,8,81*,-12,14,-7
COc1ccc(-c2cc(C(F)(F)F)nc(S(=O)(=O)CCCC(=O)Nc3cc(C)on3)n2)cc1OC,1,.,9,-5,90*,6
C=CCOC(=O)[C@H]1[C@@H]2C(=O)O[C@@H](c3ccccc3)[C@@H](c3ccccc3)N2[C@@H](c2ccc(OCCOC(=O)[C@H]3C[C@H]4C(=O)N[C@@H](CC(C)C)C(=O)N4[C@H]3c3ccc(O)cc3)cc2)[C@]12C(=O)Nc1ccccc12,.,-15,-11[16.7 µM],.,.,.
Clc1nc2ccccc2cc1/C=N/Nc1nc2ccccc2[nH]1,3,.,-338,18*,-75,-21
COC(=O)C1=C(C)N(Cc2ccco2)C(=O)/C1=C\c1ccc(N(C)C)cc1,-1,-2,-95,-6,-12,57*
SMILES,CDK5 p35 inh,Cneo AK release,Env fusion inh,dFosB activator,PAX8 reporter,GSIS activator
COc1ccc(S(=O)(=O)Nc2ccc3c(c2)C(=O)N([C@H](C)CO)C[C@H](C)[C@H](CN(C)C(=O)Nc2ccccc2)O3)cc1,.,90*,-6[16.7 µM],.,-40,-13
O=C([C@H]1[C@H](CO)[C@H]2Cn3c(ccc(-c4ccccc4)c3=O)[C@@H]1N2CCC(F)(F)F)N1CCOCC1,.,-2,.,.,-11,19
C[C@@H]1CCCCO[C@@H](CN(C)Cc2ccc(C(F)(F)F)cc2)[C@H](C)CN([C@@H](C)CO)C(=O)c2cc(NS(=O)(=O)c3ccc(F)cc3)ccc2O1,.,6,11[16.7 µM],.,105*,-23
CCN(C[C@H]1N[C@@](CC)(C(=O)OC)[C@H]2C(=O)N(Cc3ccccc3)C(=O)[C@@H]12)S(=O)(=O)c1ccc(OC(F)(F)F)cc1,-3,3,87*,-11,-6,-50
COc1ccc(COc2cc(-c3cccc(OC)c3)nc3ccc(NC(=O)c4ccccc4)cc23)cc1,0,1,27,?,29,-1
COc1ccc(CN(C)C[C@@H]2OCCCC[C@H](C)Oc3ccc(NC(=O)Nc4cccc5ccccc45)cc3C(=O)N([C@H](C)CO)C[C@H]2C)cc1,.,-4,32[16.7 µM],.,80*,-41
C/C(=C/CCC(C)(O)C1CC[C@@]2(C)[C@@H]3CC=C4[C@@H](CC[C@H](O[C@H]5O[C@@H](CO)[C@H](O)[C@@H](O)[C@@H]5O)C4(C)C)[C@]3(C)C(=O)C[C@]12C)CO[C@@H]1O[C@H](CO)[C@@H](O)[C@H](O)[C@H]1O (stereo not given in full),-4,-1,88*,-6,-32,-4
O=Cc1[nH]c2ccccc2c1N(C(=O)CCl)c1ccc([N+](=O)[O-])cc1,0,1,45,-10,90*,-26
COc1ccc(CN(C)C[C@@H]2OCCCC[C@@H](C)Oc3ccc(NC(=O)Nc4ccc(C(F)(F)F)cc4)cc3C(=O)N([C@@H](C)CO)C[C@H]2C)cc1,.,8,58*[16.7 µM],.,98*,0
C[C@H]1CCCCO[C@H](CN(C)C(=O)NC2CCCCC2)[C@@H](C)CN([C@@H](C)CO)C(=O)c2cc(NC(=O)NC3CCCCC3)ccc2O1,.,-11,5[16.7 µM],.,66*,-6
CC(C)c1c(C(=O)N/N=C/c2c[nH]c3ccccc23)nnn1-c1nonc1N,4,-1,-1,-3,37,-15
Cc1noc(C)c1S(=O)(=O)Nc1ccc2c(c1)C(=O)N([C@H](C)CO)C[C@H](C)[C@@H](CN(C)Cc1ccc(C(F)(F)F)cc1)OCCCC[C@H](C)O2,.,6,-7[16.7 µM],.,72*,-19
Cc1ccccc1S(=O)(=O)N1CC(=O)N2[C@H](CO)[C@H](c3ccc(C#CCC(C)C)cc3)[C@@H]2C1,.,.,.,.,-30,-26
COc1ccc(NC(=O)Nc2ccc3c(c2)C(=O)N([C@@H](C)CO)C[C@@H](C)[C@@H](CN(C)C(=O)NC(C)C)OCCCC[C@@H](C)O3)cc1,.,5,9[16.7 µM],.,-24,0
CN1C(=O)c2cc(NC(=O)c3cccc(Cl)c3)ccc2OC[C@H]2O[C@H](CC(=O)NC3CCCCC3)CC[C@@H]21,.,58,28[16.7 µM],.,70*,1
COc1ccc(C=O)cc1Cn1c(=O)n(CCC(=O)NCc2ccco2)c(=O)c2sccc21,-1,-1,17,94*,15,17
COc1ccc(CN(C)C[C@@H]2Oc3ccc(NC(=O)Nc4ccc(OC)cc4)cc3C(=O)N([C@@H](C)CO)C[C@@H]2C)cc1,.,-20,-17[16.7 µM],.,5,4
COC(=O)C1=C(C)N(Cc2cccc(C(F)(F)F)c2)C(=NCc2ccc3c(c2)OCO3)NC1c1ccc(Cl)cc1 (stereo not given),.,.,63*,.,25,146*
CNC(=O)NC(=O)COC(=O)c1cccc(S(=O)(=O)N2CC3(C)CC2CC(C)(C)C3)c1 (stereo not given),-1,.,5,0,-5,-13
COCC(=O)N1CC[C@@H]2[C@H]1c1cc(C#Cc3cccc(F)c3)ccc1N[C@@H]2CO,.,1,.,.,6,3

# Screens from PubChem.
